# Compound activity (PubChem)
# This is a sample that favours compounds with a hit; in the whole collection about 4.6% have one here.
# OX1R antag-1 – human HCRTR1 antagonism. O43613. CHO/OX1R cells, Fluo-8 calcium fluorescence, orexin A. inhibition, % at 5 µM. 330,000 compounds, 0.43% hits;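 active = inhibition above its plate's threshold, mean inhibition of all tested compounds on the plate plus 3 SD, cut at about 37% in these data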;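 note: 0% = orexin A challenge wells and 100% = SB-334867-A antagonist wells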
# Target sequence (O43613 whole entry, looked up): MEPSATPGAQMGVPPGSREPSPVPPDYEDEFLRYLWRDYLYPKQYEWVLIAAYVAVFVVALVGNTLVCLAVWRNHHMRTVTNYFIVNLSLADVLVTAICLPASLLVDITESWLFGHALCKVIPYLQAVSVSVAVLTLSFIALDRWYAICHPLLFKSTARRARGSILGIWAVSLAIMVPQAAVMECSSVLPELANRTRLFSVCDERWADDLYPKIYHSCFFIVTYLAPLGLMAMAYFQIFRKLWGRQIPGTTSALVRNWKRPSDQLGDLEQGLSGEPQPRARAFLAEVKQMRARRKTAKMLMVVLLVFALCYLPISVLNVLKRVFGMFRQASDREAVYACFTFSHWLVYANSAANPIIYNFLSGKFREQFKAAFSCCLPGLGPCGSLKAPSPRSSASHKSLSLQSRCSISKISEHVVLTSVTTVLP
# GPR7 antagonist – blocks human GPR7 receptor signaling. P48145. GPR7-expressing cells, fluorescence antagonist assay. AID 1861. 290,000 compounds, 1.1% hits. inhibition, % at 4.4 µM; in the data active = inhibition above about 16%, passing the limit was not always enough;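 note: cells stimulated with the agonist NPW; 0% = agonist with vehicle and 100% = vehicle without agonist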
# TAAR1 agonist – agonists of human TAAR1; Q96RJ0; AID 624467; activation, % at 3 µM; 360,000 compounds, 0.99% hits; CHO RD-HGA16 TAAR1, Fluo-8 calcium fluorescence; vehicle wells 0%, saturating PEA agonist 100%;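 active = activation above the mean activation of all test compounds in the run plus 3 SD, cut at about 38% in these data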
#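 test system = CHO RD-HGA16 cells carrying human TAAR1 plus Gα16 | schedule = 17-24 h seeding, 75 min 37 °C dye, 30 min RT | compound dosing = 3 µM single concentration | control set = DMSO and PEA EC100 | replicates = n 1 | signal = Fluo-8 fluorescence, 5 s baseline then 140 s kinetic read | measure = percent activation vs PEA EC100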
# TAAR1 antag – antagonists of human TAAR1; Q96RJ0; CHO RD-HGA16 TAAR1, Fluo-8 calcium fluorescence, antagonist; inhibition, % at 3 µM; 360,000 compounds, 1.5% hits; AID 624466;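 active = inhibition above a per-plate cutoff, the mean inhibition of test compounds on that plate plus 3 SD, cut at about 49% in these data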;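 note: 0% = DMSO plus EC80 beta-PEA response and 100% = DMSO alone without agonist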
#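 Test system: RD-HGA16 CHO cells with stable hTAAR1 and Gα16 / Probe or stimulus: EC80 β-phenethylamine stimulus / Times: seeding 17-24 h prior, 75-min 37 °C, 30-min RT dye loading / Detection: Fluo-8 calcium-sensitive fluorescence / Read-out basis: % inhibition scaled between DMSO and EC80 PEA controls / Repeats: singlicate, one well per test compound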
# CHO parental Ca – counter-screen for OX1R antagonists: effect in parental CHO cells | parental CHO-K1, ATP-induced calcium, Fluo-8 fluorescence | inhibition, % at 5.6 µM | 330,000 compounds, 0.63% hits | AID 463079;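 active = inhibition above that plate's mean sample inhibition plus 3 SD, cut at about 26% in these data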;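 note: 0% = ATP-challenged DMSO wells and 100% = DMSO wells without ATP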
#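 Material: Parental CHO cells | Reagent: ATP | Compound dosing: Single nominal dose of 5.6 µM per compound | Detection: Intracellular calcium via Fluo-8 no-wash fluorescent dye | Read-out: % inhibition of ATP-induced calcium mobilization | Benchmarks: Low control ATP plus DMSO, high control DMSO only | Replicates: Singlicate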
# OX1R antag-2 – OX1R (human) antagonism. O43613. OX1R-expressing cells, FRET antagonist read-out. inhibition, % at 6.6 µM. 330,000 compounds, 1.8% hits. AID 485270; in the data active = inhibition mostly above about 38%, no sharp cut-off; inactive = mostly below about 40%;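 note: 0% = agonist challenge alone and 100% = reference antagonist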
# TAAR1 nonsel count – counter-screen for TAAR1 antagonists: nonselective antagonists. inhibition, % at 3 µM. counterscreen cell line, calcium fluorescence, antagonist mode. 2,400 compounds, 77% hits. shares compounds with TAAR1 antag; in the data active = inhibition above about 22%;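 note: CHO-Ga16 host cells stimulated with ATP at an EC80 level; 0% = agonist EC80 plus vehicle and 100% = vehicle without agonist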
# TAAR1 ant conf – confirmation of human TAAR1 antagonists. 2,400 compounds, 40% hits. inhibition, % at 3 µM. TAAR1-expressing cells, fluorescence antagonist read-out. shares compounds with TAAR1 antag; in the data active = inhibition above about 49%;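 note: CHO-Ga16 host cells challenged with agonist PEA near its EC80; 0% = agonist at EC80 plus vehicle and 100% = vehicle with no agonist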
# Ga16 ag counter – nonselective Ga16 agonism, counter-screen | 2,400 compounds, 18% hits | shares compounds with TAAR1 antag | Ga16-expressing cells, calcium fluorescence, agonist counterscreen | activation, % at 3 µM | AID 651953; in the data active = activation above about 12%;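 note: 0% = vehicle wells and 100% = saturating stimulus response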
# TAAR1 ag counter – activates human TAAR1 in antagonist counter-screen; AID 651955; hTAAR1 cell line, fluorescence activation, agonist mode; shares compounds with TAAR1 antag; activation, % at 3 µM; 2,400 compounds, 2% hits; in the data active = activation above about 37%;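 note: CHO cells stably expressing TAAR1 with calcium dye readout; 0% = DMSO vehicle and 100% = full agonist response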
# * = called active by the depositor; x = no result given.
SMILES,OX1R antag-1,GPR7 antagonist,TAAR1 agonist,TAAR1 antag,CHO parental Ca,OX1R antag-2,TAAR1 nonsel count,TAAR1 ant conf,Ga16 ag counter,TAAR1 ag counter
COc1ccc(-c2cc(NC(=O)Cc3c[nH]c4ccccc34)ccc2N(C)c2cccnc2)cc1F,x,x,4,17,x,x,x,x,x,x
O=C(CSc1ncccn1)Nc1ccc(Cl)c(S(=O)(=O)N2CCOCC2)c1,-17,x,0,-21,-2,5,x,x,x,x
CC(C)NC(=O)C1(C)CN(S(C)(=O)=O)CC(=O)N1Cc1cccs1 (centres undefined),x,x,2,-28,x,x,x,x,x,x
CCCN(CC1CC1)C(=O)COC(=O)c1ccc2c(c1)C(=O)N(c1ccc(OCC)cc1)C2=O,-3,-10,33,55*,-13,18,30*,40,7,6
CS(=O)(=O)c1ccc2nc(NC(=O)c3cccc([N+](=O)[O-])c3)sc2c1,-27,-17,13,21,1,34,x,x,x,x
O=C(N/N=C/c1cccc(O)c1)c1ccc(COc2ccccc2Br)cc1,-14,-13,0,91*,-20,37,27*,78*,4,5
O=C(Nc1ccc(NC(=S)NC(=O)c2ccccc2F)cc1)c1cccs1,-30,-3,11,52*,0,32,20,28,9,10
CCN(CC)S(=O)(=O)c1ccc(C)c(NC(=O)COC(=O)CNC(=O)c2ccc(C(C)(C)C)cc2)c1,-30,1,16,-2,-13,0,x,x,x,x
COc1ccc(CSc2ccc(-c3nc4ccccn4c3NCc3ccccc3)cc2OC)cc1,-34,x,18,71*,-3,28,30*,48,4,9
O=C1N[C@@H](c2ccccc2)COC(=O)[C@@H](Cc2ccc(F)cc2)C/C=C\C[C@H]1CC(=O)N(CCO)Cc1ccccc1,16,x,31,59*,-21,9,37*,58*,14*,13
O=c1c2ccccc2nc(COc2ccccc2)n1/N=C/c1ccc(O)c(O)c1,-22,-13,10,68*,-13,3,20,35,7,4
COc1ccccc1NS(=O)(=O)c1cccc(C(=O)N/N=C/c2ccc3c(c2)OCCO3)c1,-3,-5,15,56*,-14,25,32*,45,10,9
c1ccc(Oc2ccc(-n3cnnn3)cc2)cc1,-2,10,-1,105*,1,11,8,2,4,5
COc1ccccc1NC(=O)/C=C/c1ccc2c(c1)OCO2,-13,12,1,-11,-15,27,x,x,x,x
CC(=O)C1C(c2cccc([N+](=O)[O-])c2)C2C(C)=NN=C2CC1(C)O (centres undefined),-2,-6,1,8,-4,23,x,x,x,x
Cc1ccc(NC(=O)Cc2nc(CCl)cs2)cc1,-22,-4,1,5,-7,5,x,x,x,x
COc1ccc(OC2C(=O)N(CCc3ccc(OC)c(OC)c3)C2c2ccc3c(c2)OCO3)cc1 (centres undefined),-19,3,6,57*,-4,20,22*,24,5,1
Cc1cc(C)cc(-n2c3ccc(NC(=S)NC4CCCCC4)cc3c(=O)n2C)c1,x,x,3,-5,x,x,x,x,x,x
CC(C)CN1CC(=O)N2C(c3ccccc3)c3[nH]c4ccccc4c3C[C@H]2C1=O (some centres undefined),-12,11,36,61*,-6,-3,23*,45,13*,18
COc1cc(/C=N/NC(=O)c2ccccn2)ccc1OC(=O)c1ccccc1Br,-20,-23,7,70*,-26,10,35*,53*,9,5
CCc1nc2ccc(C(=O)NCCOc3ccc(OC)cc3)cn2c1N(C)Cc1cccs1,x,x,0,62*,x,x,29*,33,5,1
COc1ccc(/C=C/C(=O)Nc2ccc(C)c(S(=O)(=O)N3CCOCC3)c2)cc1,7,x,19,65*,-11,10,31*,45,13*,10
CCN(CC(=O)Nc1c(F)cccc1F)C(=O)CSc1ccccc1,0,x,-2,97*,-14,24,3,-3,5,10
CC(=O)Nc1cccc(NC(=O)c2cc(-c3cccnc3)nc3ccc(Cl)cc23)c1,-11,3,14,86*,9,38,31*,55*,10,10
COc1ccc(NC(C)=O)cc1NC(C)C(=O)Nc1ccc(S(=O)(=O)N2CCCCC2)cc1 (centres undefined),-21,x,12,101*,-4,3,7,-1,8,7
SMILES,OX1R antag-1,GPR7 antagonist,TAAR1 agonist,TAAR1 antag,CHO parental Ca,OX1R antag-2,TAAR1 nonsel count,TAAR1 ant conf,Ga16 ag counter,TAAR1 ag counter
O=C(Nc1ccc(Cn2cccn2)cc1)c1ccc(COc2ccccc2Br)cc1,-2,-6,6,88*,-10,44,37*,66*,7,7
COc1cccc(NC(=O)COc2ccc(Br)c(C)c2)c1,-1,-4,1,2,-4,7,x,x,x,x
O=C(NCCc1cccs1)C1CC(c2ccccc2F)=NO1 (centres undefined),-17,x,37,74*,-5,15,0,81*,2,68*
COc1ccc(CNC(=O)CN(Cc2ccco2)C(=O)CNS(=O)(=O)c2ccc(C)cc2)cc1,-39,-5,4,-15,-19,6,x,x,x,x
COc1cc(-c2cc(C(=O)NCCc3ccc(S(N)(=O)=O)cc3)c3ccccc3n2)cc(OC)c1OC,-34,-21,3,42,-16,6,x,x,x,x
COc1ccc(/C=C2\SC(=S)N(NS(=O)(=O)c3ccc(C)cc3)C2=O)c(OC)c1,-13,3,16,68*,12,60*,16,33,8,5
Oc1cccc(CN2CCOCC2)c1O,x,x,5,-22,x,x,x,x,x,x
Cc1cc(=O)oc2c3c(cc(OCC(=O)NCc4ccncc4)c12)OC(C)(C)CC3,-8,9,5,-3,-12,22,x,x,x,x
